Assay results published in paper PMC5570473 (Nature chemical biology, 2017).
Like-named read-outs stand apart in the source and are kept apart here. Peptide text beside a SMILES is read from it. * marks the point of attachment. Cbz = O=C(OCc1ccccc1)*

Assays:
Rpn11 = Rpn11 (Homo sapiens, UniProt O00487); experiment: In vitro Rpn11 activity assay; assay type: biochemical; details: for effect of Zn(cyclen)^2+ on IC50 for Rpn11: 100 μM Zn(cyclen)^2+ present
AMSH = AMSH (Homo sapiens, UniProt O95630); experiment: In vitro AMSH activity assay; assay type: biochemical
Chain of AMSH (O95630 whole entry): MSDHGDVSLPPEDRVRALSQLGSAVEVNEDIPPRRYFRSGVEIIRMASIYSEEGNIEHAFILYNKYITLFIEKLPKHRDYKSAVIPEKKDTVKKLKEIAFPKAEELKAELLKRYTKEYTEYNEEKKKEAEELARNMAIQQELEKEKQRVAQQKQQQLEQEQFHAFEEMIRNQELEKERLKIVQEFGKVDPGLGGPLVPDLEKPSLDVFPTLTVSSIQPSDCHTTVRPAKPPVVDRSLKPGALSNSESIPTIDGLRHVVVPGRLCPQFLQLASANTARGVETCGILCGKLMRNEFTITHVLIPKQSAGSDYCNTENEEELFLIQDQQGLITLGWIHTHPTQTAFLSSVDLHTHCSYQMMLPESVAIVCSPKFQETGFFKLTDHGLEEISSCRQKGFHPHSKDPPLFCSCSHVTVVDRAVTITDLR

[1] = test system: Hela cells stably expressing Ub^G76V-GFP; experiment: Ub^G76V-GFP accumulation assay; assay type: cell-based; details: for accumulation of Ub^G76V-GFP: 5 μM, 4 hours
glyoxalase I (GLO1) = glyoxalase I (GLO1) (Homo sapiens, UniProt Q04760); experiment: Human Glyoxalase 1 assay; assay type: biochemical
Chain of glyoxalase I (GLO1) (Q04760 2-184 limits assumed): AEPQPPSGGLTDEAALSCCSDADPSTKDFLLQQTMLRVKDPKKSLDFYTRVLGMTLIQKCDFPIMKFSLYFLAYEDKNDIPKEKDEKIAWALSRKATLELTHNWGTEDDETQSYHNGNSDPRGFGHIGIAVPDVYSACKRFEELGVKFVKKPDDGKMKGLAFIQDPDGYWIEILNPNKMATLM
Outline: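 Recombinant human GLO1 (40 ng) was preincubated 15–20 min with inhibitor in 100 mM sodium phosphate, pH 7.0. Substrate was then added, formed by letting glutathione and methylglyoxal stand 20 min in buffer (≤5% DMSO final). A240 was read every minute for 8 min. Rates were compared with no-inhibitor controls after subtracting no-enzyme background.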

A549 cells = experiment: Aggresome formation and clearance assay; assay type: cell-based, human; details: for aggresome formation (ubiquitin, HDAC6, p62/SQSTM1 staining): 15 hours
Outline: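 A549 cells were loaded with 5 μM MG132 for 15 h, washed free of it, then held ± a range of test compound concentrations for 24 h. They were fixed in 4% paraformaldehyde, permeabilised with 0.2% Triton X-100, blocked in 5% FBS/0.1% Triton X-100, immunostained for ubiquitin, HDAC6 or p62/SQSTM1, and imaged.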

MMP12 = experiment: MMP activity assay; assay type: biochemical, human
angiomotin in 293T cells = experiment: Pulldown of polyubiquitylated protein; assay type: cell-based; details: 8 hours
Outline: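 293T cells were treated 8 h with test compound, bortezomib or DMSO. Lysis was in 40 mM Tris-HCl pH 7.6, 5 mM NEM, 0.1% NP-40, followed by binding to TUBE2 agarose for 2 h at 4°C. Beads were washed three times in the same buffer with 150 mM NaCl, then eluted in SDS buffer. Eluates were immunoblotted for ubiquitin and angiomotin.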

MMP2 = experiment: MMP activity assay; assay type: biochemical, human
26S proteasome = 26S proteasome (Saccharomyces cerevisiae, UniProt P43588); assay type: biochemical, yeast; details: 20 μM, purified proteasomes
Outline: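 Alexa488-labelled Rpn10-I27V13Pext (100 nM) was incubated with 10 nM purified yeast 26S proteasome at 30°C, ± 20 μM test compound. Aliquots were taken at 0, 30, 60, 90 and 120 min into SDS sample buffer and resolved by SDS-PAGE. Intact substrate was quantified by fluorescence gel imaging (488/520 nm).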

MCF7 (breast cancer) = experiment: NCI 60 panel, MCF7; assay type: cell-based; details: Homo sapiens, MCF7, read-out: GI50 MCF7
HCT116 cells [2] = experiment: Cell growth inhibition, CellTiter-Glo, 72 hours; assay type: cell-based; details: Homo sapiens, HCT-116, 72 h
Outline: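 HCT116 cells were exposed to a test-compound concentration series for 72 h in normal or low-serum medium, then mixed with CellTiter-Glo. Luminescence was normalised to DMSO and a dose-response fit gave GI50. Data are n=3 wells, one representative of 3 independent experiments.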

[3] = test system: NCI-H460 (non-small cell lung cancer); experiment: NCI 60 panel, NCI-H460; assay type: cell-based; details: Homo sapiens, NCI-H460, read-out: GI50 NCI-H460
SR cell line (leukemia) = experiment: NCI 60 panel, SR cell line; assay type: cell-based; details: Homo sapiens, read-out: GI50 SR
[4] = test system: angiomotin K481 ubiquitination in 293T cells; experiment: Quantitative ubiquitination site profiling; assay type: cell-based, human; details: 8 hours, 10 μM capzimin or 1 μM BTZ
Outline: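 SILAC-labelled HEK293T cells were grown in Arg/Lys-free DMEM with 10% dialysed FBS, 1 mM pyruvate and 10 mg/L proline. At 80–90% confluence they were treated 8 h with 10 μM test compound (n=3), 1 μM bortezomib (n=4) or DMSO. Cells were trypsinised and pooled from three plates per treatment. Lysates were trypsin-digested with NEM alkylation, K-ε-GlyGly peptides enriched by antibody, and analysed by LC-MS.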

Rpn11•Rpn8 heterodimer = Rpn11•Rpn8 heterodimer (Saccharomyces cerevisiae, UniProt P43588); experiment: Rpn11•Rpn8 di-Ub cleavage assay; assay type: biochemical; details: 40 μM, 20 μM or 10 μM
Chain of Rpn11•Rpn8 heterodimer (P43588 2-239 limits assumed): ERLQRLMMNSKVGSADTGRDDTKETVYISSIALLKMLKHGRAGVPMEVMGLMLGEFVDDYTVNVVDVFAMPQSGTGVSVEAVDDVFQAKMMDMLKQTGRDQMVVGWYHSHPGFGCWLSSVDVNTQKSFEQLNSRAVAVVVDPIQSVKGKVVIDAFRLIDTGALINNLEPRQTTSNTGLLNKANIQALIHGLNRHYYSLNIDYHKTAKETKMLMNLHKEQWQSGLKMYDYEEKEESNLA
Chain of Rpn11•Rpn8 heterodimer (Q08723 1-179 partner limits assumed): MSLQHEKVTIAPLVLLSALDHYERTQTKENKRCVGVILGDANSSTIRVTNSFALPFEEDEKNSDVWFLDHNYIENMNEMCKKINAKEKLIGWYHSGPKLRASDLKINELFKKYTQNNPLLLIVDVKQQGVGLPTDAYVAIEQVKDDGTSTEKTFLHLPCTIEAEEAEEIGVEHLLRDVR
Outline: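 Purified Rpn11•Rpn8 dimer (5 μM) was incubated at 30°C with K48-linked di-ubiquitin and varying test compound concentrations. The buffer was 40 mM HEPES pH 7.5, 100 mM NaCl, 100 mM KCl, 5% glycerol.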

HDAC6 = experiment: HDAC 6 activity assay; assay type: biochemical
[5] = test system: WT or nfe2l1^−/− MEF cells; experiment: Cell growth inhibition in WT versus Nrf1 knockout MEF cells; assay type: cell-based; details: 72 hours
HEK293T cells = experiment: Cellular imaging with optical zinc sensor; assay type: cell-based; details: 10 μM
Outline: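 HEK293T cells were transfected with a FRET zinc sensor and imaged 24–48 h later at 37°C/5% CO2 in phosphate-free HEPES-buffered HBSS, pH 7.4, with frames every minute. After 5 min resting FRET, 10 μM test compound or 0.5% DMSO was added (n=11 cells each). Calibration used 50 μM TPA, then 0.75 μM pyrithione plus 12 μM buffered zinc. Background-corrected FRET/CFP ratios were normalised to resting; error bars SEM.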

[6] = test system: NCI panel of 60 cancer cell lines; experiment: NCI panel of 60 cancer cell lines; assay type: cell-based; details: Homo sapiens, read-out: median GI50 NCI 60 panel
BRCC36 = BRCC36 (Homo sapiens, UniProt P46736); experiment: In vitro BRCC36 activity assay; assay type: biochemical
Outline: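 BRISC complex (BRCC36, KIAA0157, BRCC45, MERIT40) was co-expressed in insect cells and purified to >95% by affinity and size exclusion. 1 nM BRISC was reacted with 80 nM DiUbK63-TAMRA, monitoring TAMRA fluorescence (ex 540/em 590 nm). Data were normalised to DMSO and fitted for IC50. With substrate far below KM, IC50 approximates Ki.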

HCT116 cells [7] = experiment: Immunoblot of UPS substrates, UPR and apoptosis markers; assay type: cell-based
Outline: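 HCT116 cells were treated 6 h with 2 or 10 μM test compound, alongside 1 μM bortezomib, 10 μM CB5083 or 2 μg/ml tunicamycin. Lysates were immunoblotted for ubiquitin, p53, Hif1α, PERK, BiP, XBP1s, CHOP and GAPDH. For apoptosis, HCT116 cells were treated 24 h and blotted for PARP1, caspase3, pH2AX and GAPDH.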

carbonic anhydrase II = experiment: hCAII activity assay; assay type: biochemical, human
[8] = test system: K562 cell line (leukemia); experiment: NCI 60 panel, K562 cell line; assay type: cell-based; details: Homo sapiens, K562, read-out: GI50 K562
[9] = test system: WT or bortezomib-resistant RPE1 cells; experiment: Cell growth inhibition in WT and bortezomib-resistant RPE1 cells; assay type: cell-based; details: 72 hours
Outline: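 WT and bortezomib-resistant RPE1 cells received a concentration series of test compound for 72 h before CellTiter-Glo addition. Luminescence was normalised to DMSO control and fitted to a dose-response equation for GI50. Data are n=3 wells, from one representative of 3 independent experiments.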

[10] = mice ref 49; cited from earlier work

Q: With `O=C(Sc1cccc2cccnc12)c1ccccc1Br` [H18, S-(Quinolin-8-yl) 2-bromobenzothioate] as the molecule, how does the “effect of Zn(cyclen)^2+ on IC50 for Rpn11” value (Rpn11) read?
A: shifted the IC50 of both compounds to a higher value

Q: With `O=C(NCCc1nccs1)c1cnc2c(SSc3cccc4cc(C(=O)NCCc5nccs5)cnc34)cccc2c1` [capzimin] as the molecule, how does the “mode of inhibition of AMSH” value (AMSH) read?
A: competitive inhibitor

Q: What about the “accumulation of Ub^G76V-GFP” value [1] of the same molecule?
A: strong accumulation

Q: What about the “reversibility of inhibitory effect” value ([1]; after washout) of the same molecule?
A: reversible after washout

Q: And the IC50 (glyoxalase I (GLO1))?
A: 43 µM

Q: And the “aggresome formation (ubiquitin, HDAC6, p62/SQSTM1 staining)” value (A549 cells)?
A: punctate staining characteristic of aggresomes

Q: And the “preference for inhibiting Rpn11 compared to MMP12” value (MMP12)?
A: > 2 log

Q: And the “accumulation of high molecular weight species of angiomotin” value (angiomotin in 293T cells)?
A: strong accumulation

Q: And the “preference for inhibiting Rpn11 compared to MMP2” value (MMP2)?
A: > 2 log

Q: What about the “influence on degradation of ubiquitin-independent substrate Rpn10-127^V13Pext” value (26S proteasome) of the same molecule?
A: no influence

Q: And the GI50 (MCF7 (breast cancer))?
A: 1000 nM

Q: And the GI50 (HCT116 cells [2]; read-out: GI50 HCT116)?
A: ~2000 nM

Q: What about the GI50 (HCT116 cells [2]; read-out: GI50 HCT116 low serum) of the same molecule?
A: 600 nM

Q: And the GI50 [3]?
A: 700 nM

Q: What about the GI50 (SR cell line (leukemia)) of the same molecule?
A: 670 nM

Q: And the “up-regulation of angiomotin ubiquitination at K481” value [4]?
A: ~ 16 fold

Q: What about the “inhibition of purified Rpn11•Rpn8 (K48 di-ubiquitin cleavage)” value (Rpn11•Rpn8 heterodimer) of the same molecule?
A: acted directly on Rpn11•Rpn8

Q: And the “preference for inhibiting Rpn11 compared to HDAC6” value (HDAC6)?
A: > 2 log

Q: What about the “sensitivity of Nrf1^−/− cell line compared to WT MEF” value [5] of the same molecule?
A: more sensitive

Q: What about the “reduction in total cellular zinc” value (HEK293T cells) of the same molecule?
A: ≤ 5%

Q: What about the GI50 [6] of the same molecule?
A: 3.3 µM

Q: What about the “mode of inhibition of BRCC36” value (BRCC36) of the same molecule?
A: competitive inhibitor

Q: What about the “mode of inhibition of Rpn11 / 26S proteasome” value (Rpn11) of the same molecule?
A: uncompetitive inhibitor

Q: And the “effect on Nedd8-conjugated Cul1 (cellular Csn5)” value (HCT116 cells [7])?
A: little effect

Q: And the “accumulation of ubiquitin conjugates and proteasome substrates p53, Hif1α, Nrf2” value (HCT116 cells [7]; 2 or 10 μM, 6 hours)?
A: caused accumulation

Q: What about the “apoptosis (processed caspase 3, cleaved PARP)” value (HCT116 cells [7]; 24 hours) of the same molecule?
A: induced apoptosis

Q: And the “unfolded protein response (phosphorylated PERK, XBP1s, CHOP)” value (HCT116 cells [7]; HCT116 and 293T cells)?
A: provoked a UPR response

Q: What about the “preference for inhibiting Rpn11 compared to carbonic anhydrase II” value (carbonic anhydrase II) of the same molecule?
A: > 2 log

Q: And the GI50 [8]?
A: 1000 nM

Q: And the “GI50 against WT versus bortezomib-resistant retinal pigment epithelial cells” value [9]?
A: same GI50

Q: Which “accumulation of Ub^G76V-GFP” value [1] does the source give for `CC(C)C[C@@H](C=O)NC(=O)[C@H](CC(C)C)NC(=O)[C@H](CC(C)C)NC(=O)OCc1ccccc1` [MG132, reference compound] (Cbz-Leu-Leu-Leu-aldehyde) here?
A: strong accumulation

Q: What about the “aggresome formation (ubiquitin, HDAC6, p62/SQSTM1 staining)” value (A549 cells) of the same molecule?
A: punctate staining characteristic of aggresomes

Q: Which results are given for `Sc1cccc2cccnc12` [8TQ, quinoline-8-thiol]?
A: oral bioavailability [10]: orally bioavailable; tolerability [10]: tolerated; clearance of MG132-induced aggresomes after MG132 removal and compound addition (A549 cells): not cleared; inhibition of purified Rpn11•Rpn8 (K48 di-ubiquitin cleavage) (Rpn11•Rpn8 heterodimer): inhibited purified Rpn11•Rpn8 heterodimer; mode of inhibition of Rpn11 / 26S proteasome (Rpn11): uncompetitive inhibition; effect of Zn(cyclen)^2+ on IC50 for Rpn11 (Rpn11): shifted the IC50 of both compounds to a higher value; discrimination between Rpn11, BRCC36 and AMSH (Rpn11; details will be published elsewhere): did not distinguish between Rpn11, BRCC36, and AMSH; inhibition at 200 µM (Rpn11; read-out: inhibition of Rpn11 activity in MBP library screen): > 50%

Q: Which “up-regulation of angiomotin ubiquitination at K481” value [4] does the source give for `CC(C)C[C@H](NC(=O)[C@H](Cc1ccccc1)NC(=O)c1cnccn1)B(O)O` [bortezomib, reference compound] here?
A: 2.4 fold

Q: And the “sensitivity of Nrf1^−/− cell line compared to WT MEF” value [5]?
A: more sensitive
